According to ChEMBL document CHEMBL1148398, “Design, synthesis, and biological evaluation of thio-containing compounds with serum HDL-cholesterol-elevating properties” (2004):

Columns and labels:
[1] = system: Rattus norvegicus; assay: Effect of compound on aspartate aminotransferase (AST) levels in 3rd group of normal chow-fed male rats after a dose of 5 mg/kg/day; type: functional, organism-based
Summary of the method: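 Male Sprague–Dawley CD rats (60–80 g) on standard chow under a reversed 12 h light/dark cycle. Compound was suspended in 1.3% Tween 80/0.25% CMC and given as a single daily oral gavage dose for 4 days. Rats were fasted overnight and killed 24 h after the last dose. Serum ALT, AST, ALKP and LDH were read on a clinical analyzer. Weight gain was start versus end weight. Mean ± SEM, n = 6.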

[2] = system: Mesocricetus auratus; assay: Effect of compound on gain in body weight in 4th group of cholesterol-fed male hamsters at 100 mg/kg/day after 14 days of treatment

In the case of `CCN1CC(=O)N(c2cc(Cl)ccc2C)C1=S`, the Level [1] is reported as 216 U l-1 and the Body weight [2] is reported as 9 g.
